Tests used:
Type in all cases: biochemical
hCA I = hCA I (Homo sapiens, UniProt P00915); assay: stopped-flow CO2 hydration assay, hCA I
Procedure, shortened: (§1)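 Recombinant in-house enzyme, preincubated 15 min at room temperature with inhibitor. Inhibitor stock was 0.1 mM in water, diluted down to 0.01 nM. CO₂ (1.7–17 mM) hydration was followed by stopped-flow with 0.2 mM phenol red at 557 nm, in 20 mM HEPES pH 7.5 with 20 mM Na₂SO₄, over 10–100 s. Initial rates came from six traces and were corrected for the uncatalysed rate. Ki was obtained by non-linear least squares, mean of ≥3 measurements.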

hCA II = hCA II (Homo sapiens, UniProt P00918); assay: stopped-flow CO2 hydration assay, hCA II
Procedure, shortened: as §1

hCA IX = hCA IX (Homo sapiens, UniProt Q16790); assay: stopped-flow CO2 hydration assay, hCA IX; conditions: for SI I/IX: ratio of KI hCA I to KI hCA IX; for SI II/IX: ratio of KI hCA II to KI hCA IX
hCA XII = hCA XII (Homo sapiens, UniProt O43570); assay: stopped-flow CO2 hydration assay, hCA XII; conditions: for Ki: KI hCA XII; for SI I/XII: ratio of KI hCA I to KI hCA XII; for SI II/XII: ratio of KI hCA II to KI hCA XII
Chain of hCA XII (O43570 25-354): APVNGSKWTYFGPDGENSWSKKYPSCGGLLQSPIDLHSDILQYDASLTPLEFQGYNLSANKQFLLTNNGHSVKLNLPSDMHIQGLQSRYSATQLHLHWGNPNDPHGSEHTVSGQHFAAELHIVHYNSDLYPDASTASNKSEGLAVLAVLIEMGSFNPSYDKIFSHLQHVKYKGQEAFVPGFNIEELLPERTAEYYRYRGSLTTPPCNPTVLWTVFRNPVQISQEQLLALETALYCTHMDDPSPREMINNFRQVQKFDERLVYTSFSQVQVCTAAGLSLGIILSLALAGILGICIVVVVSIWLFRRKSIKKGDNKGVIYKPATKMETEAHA

Chain of hCA I (P00915 whole entry): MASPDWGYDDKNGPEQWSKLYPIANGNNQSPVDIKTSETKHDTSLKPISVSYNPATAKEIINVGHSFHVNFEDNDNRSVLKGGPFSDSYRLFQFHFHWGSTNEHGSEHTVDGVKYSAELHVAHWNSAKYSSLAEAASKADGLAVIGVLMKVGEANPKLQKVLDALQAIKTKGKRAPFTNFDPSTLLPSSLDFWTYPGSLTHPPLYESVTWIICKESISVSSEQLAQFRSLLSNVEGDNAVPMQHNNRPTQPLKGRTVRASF

| Compound | Ki (hCA I) [µM] | Ki (hCA II) [µM] | Ki (hCA IX) [µM] | SI I/IX (hCA IX) | SI II/IX (hCA IX) | Ki (hCA XII; stopped-flow hydration assay) [µM] | SI I/XII (hCA XII) | SI II/XII (hCA XII) | KI hCA XII (hCA XII; stopped-flow hydration assay) |
| --- | --- | --- | --- | --- | --- | --- | --- | --- | --- |
| COCCOc1cc2ncnc(Nc3cccc(-c4cn(CCOCCOCCOCCNC(=S)Nc5cccc(S(N)(=O)=O)c5)nn4)c3)c2cc1OCCOC [compound 8a, 3-(3-(2-(2-(2-(2-(4-(3-((6,7-Bis(2-methoxyethoxy)quinazolin-4-yl)amino)phenyl)-1H-1,2,3-triazol-1-yl)ethoxy)ethoxy)ethoxy)ethyl)thioureido)benzenesulfonamide] | 45.8 | 3.17 | 1.92 | 23.8 | 1.65 | 0.072 | 636 | 44.0 |  |
| COCCOc1cc2ncnc(Nc3cccc(-c4cn(CCOCCOCCOCCNC(=S)NCc5ccc(S(N)(=O)=O)cc5)nn4)c3)c2cc1OCCOC [compound 8c, 4-(15-(4-(3-((6,7-Bis(2-methoxyethoxy)quinazolin-4-yl)amino)phenyl)-1H-1,2,3-triazol-1-yl)-3-thioxo-7,10,13-trioxa-2,4-diazapentadecyl)benzenesulfonamide] | 3.28 | 1.15 | 0.026 | 127 | 44.57 | 0.0697 | 47.0 | 16.5 |  |
| COCCOc1cc2ncnc(Nc3cccc(-c4cn(CCOCCOCCOCCOCCOCCC(=O)NCc5ccc(S(N)(=O)=O)cc5)nn4)c3)c2cc1OCCOC [compound 10a, 1-(4-(3-((6,7-Bis(2-methoxyethoxy)quinazolin-4-yl)amino)phenyl)-1H-1,2,3-triazol-1-yl)-N-(4-sulfamoylbenzyl)-3,6,9,12,15-pentaoxaoctadecan-18-amide] | 0.903 | 0.253 | 4.16 | 0.22 | 0.06 | 3.3 | 0.27 | 0.08 |  |
| COCCOc1cc2ncnc(Nc3cccc(-c4cn(CCOCCOCCOCCOCCOCCC(=O)NCCOc5ccc6oc(=O)ccc6c5)nn4)c3)c2cc1OCCOC [compound 11, 1-(4-(3-((6,7-Bis(2-methoxyethoxy)quinazoline-4-yl)amino)phenyl)-1H-1,2,3-triazol-1-yl)-N-(2-((2-oxo-2H-chromen-6-yl)oxy)ethyl)-3,6,9,12,15-pentaoxaoctadecan-18-amide] | 70.1 | 33.7 | 4.68 | 15.0 | 7.21 |  |  |  | no activity |
| COCCOc1cc2ncnc(Nc3cccc(-c4cn(CCOCCOCCOCCOCCOCCNC(=O)Nc5cccc(S(N)(=O)=O)c5)nn4)c3)c2cc1OCCOC [compound 12a, 3-(3-(17-(4-(3-((6,7-Bis(2-methoxyethoxy)quinazoline-4-yl)amino)phenyl)-1H-1,2,3-triazol-1-yl)-3,6,9,12,15-pentaoxaheptadecyl)ureido)benzenesulfonamide] | 70.1 | 1.02 | 4.47 | 15.7 | 0.23 | 6.4 | 11.0 | 0.16 |  |
| COCCOc1cc2ncnc(Nc3cccc(-c4cn(CCOCCOCCOCCOCCOCCNC(=O)Nc5ccc(S(N)(=O)=O)cc5)nn4)c3)c2cc1OCCOC [compound 12b, 4-(3-(17-(4-(3-((6,7-Bis(2-methoxyethoxy)quinazolin-4-yl)amino)phenyl)-1H-1,2,3-triazol-1-yl)-3,6,9,12,15-pentaoxaheptadecyl)ureido)benzenesulfonamide] | 24.8 | 0.0908 | 5.62 | 4.41 | 0.02 | 0.0753 | 329 | 1.21 |  |
| COCCOc1cc2ncnc(Nc3cccc(-c4cn(CCOCCOCCOCCOCCOCCNC(=O)NCc5ccc(S(N)(=O)=O)cc5)nn4)c3)c2cc1OCCOC [compound 12c, 4-(21-(4-(3-((6,7-Bis(2-methoxyethoxy)quinazoline-4-yl)amino)phenyl)-1H-1,2,3-triazol-1-yl)-3-oxo-7,10,13,16,19-pentaoxa-2,4-diazahenicosyl)benzenesulfonamide] | 0.16 | 0.0008 | 0.387 | 0.41 | 0.002 | 0.94 | 0.17 | 0.0008 |  |
| COCCOc1cc2ncnc(Nc3cccc(-c4cn(CCOCCOCCOCCOCCOCCNC(=O)Nc5ccc6oc(=O)ccc6c5)nn4)c3)c2cc1OCCOC [compound 13, 1-(17-(4-(3-((6,7-Bis(2-methoxyethoxy)quinazolin-4-yl)amino)phenyl)-1H-1,2,3-triazol-1-yl)-3,6,9,12,15-pentaoxaheptadecyl)-3-(2-oxo-2H-chromen-6-yl)urea] | 28.3 | 11.4 | 0.242 | 117 | 46.9 | 8.06 | 3.51 | 1.41 |  |
| COCCOc1cc2ncnc(Nc3cccc(-c4cn(CCOCCOCCOCCOCCOCCNC(=S)Nc5ccc(S(N)(=O)=O)cc5)nn4)c3)c2cc1OCCOC [compound 14b, 4-(3-(17-(4-(3-((6,7-Bis(2-methoxyethoxy)quinazolin-4-yl)amino)phenyl)-1H-1,2,3-triazol-1-yl)-3,6,9,12,15-pentaoxaheptadecyl)thioureido)benzenesulfonamide] | 43.3 | 9.71 | 4.93 | 8.79 | 1.97 | 1.52 | 28.4 | 6.38 |  |
| COCCOc1cc2ncnc(Nc3cccc(-c4cn(CCOCCOCCOCCOCCOCCNC(=S)NCc5ccc(S(N)(=O)=O)cc5)nn4)c3)c2cc1OCCOC [compound 14c, 4-(21-(4-(3-((6,7-Bis(2-methoxyethoxy)quinazoline-4-yl)amino)phenyl)-1H-1,2,3-triazol-1-yl)-3-thioxo-7,10,13,16,19-pentaoxa-2,4-diazahenicosyl)benzenesulfonamide] | 4.98 | 1.01 | 3.73 | 1.33 | 0.27 | 0.665 | 7.48 | 1.52 |  |

More lines, in order of falling Ki (hCA I), values ahead:

| Ki (hCA I) [µM] | Ki (hCA II) [µM] | Ki (hCA IX) [µM] | SI I/IX (hCA IX) | SI II/IX (hCA IX) | Ki (hCA XII; stopped-flow hydration assay) [µM] | SI I/XII (hCA XII) | SI II/XII (hCA XII) | KI hCA XII (hCA XII; stopped-flow hydration assay) | Compound |
| --- | --- | --- | --- | --- | --- | --- | --- | --- | --- |
| 46.5 | 0.723 | 0.285 | 164 | 2.54 | 0.0589 | 790 | 12.3 |  | COCCOc1cc2ncnc(Nc3cccc(-c4cn(CCOCCOCCOCCNC(=O)Nc5cccc(S(N)(=O)=O)c5)nn4)c3)c2cc1OCCOC [compound 7a, 3-(3-(2-(2-(2-(2-(4-(3-((6,7-Bis(2-methoxyethoxy)quinazolin-4-yl)amino)phenyl)-1H-1,2,3-triazol-1-yl)ethoxy)ethoxy)ethoxy)ethyl)ureido)benzenesulfonamide] |
| 36.1 | 0.95 | 1.12 | 32.1 | 0.85 | 0.0574 | 628 | 16.6 |  | COCCOc1cc2ncnc(Nc3cccc(-c4cn(CCOCCOCCOCCNC(=O)Nc5ccc(S(N)(=O)=O)cc5)nn4)c3)c2cc1OCCOC [compound 7b, 4-(3-(2-(2-(2-(2-(4-(3-((6,7-Bis(2-methoxyethoxy)quinazolin-4-yl)amino)phenyl)-1H-1,2,3-triazol-1-yl)ethoxy)ethoxy)ethoxy)ethyl)ureido)benzenesulfonamide] |
| 4.91 | 0.531 | 1.34 | 3.65 | 0.39 | 0.0698 | 70.3 | 7.61 |  | COCCOc1cc2ncnc(Nc3cccc(-c4cn(CCOCCOCCOCCNC(=S)Nc5ccc(S(N)(=O)=O)c(C)c5Br)nn4)c3)c2cc1OCCOC [compound 9, 4-(3-(2-(2-(2-(2-(4-(3-((6,7-Bis(2-methoxyethoxy)quinazolin-4-yl)amino)phenyl)-1H-1,2,3-triazol-1-yl)ethoxy)ethoxy)ethoxy)ethyl)thioureido)-3-bromo-2-methylbenzenesulfonamide] |
| 3.14 | 0.135 | 0.112 | 28 | 1.2 | 0.00533 | 590 | 25.4 |  | COCCOc1cc2ncnc(Nc3cccc(-c4cn(CCOCCOCCOCCNC(=S)Nc5ccc(S(N)(=O)=O)cc5)nn4)c3)c2cc1OCCOC [compound 8b, 4-(3-(2-(2-(2-(2-(4-(3-((6,7-Bis(2-methoxyethoxy)quinazolin-4-yl)amino)phenyl)-1H-1,2,3-triazol-1-yl)ethoxy)ethoxy)ethoxy)ethyl)thioureido)benzenesulfonamide] |
| 0.923 | 0.106 | 0.028 | 32.6 | 3.73 | 0.00649 | 142 | 16.3 |  | COCCOc1cc2ncnc(Nc3cccc(-c4cn(CCOCCOCCOCCNC(=S)NCCc5ccc(S(N)(=O)=O)cc5)nn4)c3)c2cc1OCCOC [compound 8d, 4-(16-(4-(3-((6,7-Bis(2-methoxyethoxy)quinazolin-4-yl)amino)phenyl)-1H-1,2,3-triazol-1-yl)-4-thioxo-8,11,14-trioxa-3,5-diazahexadecyl)benzenesulfonamide] |
